# pIC50: −log10 of the molar value. Active and inactive are the calls of the source. The calls are words filed in the database; no cut-off is given here.
# Legend:
# [1] = biological target: T1, Dipeptidyl peptidase 1 (Homo sapiens, UniProt P53634); test: Inhibition of CatL-activated recombinant human C-terminal His10-tagged cathepsin C (25 to 463 residues) expressed in mouse myeloma cells using Gly-Phe-AFC as substrate preincubated for 3 hrs followed by substrate addition and measured after 60 mins; assay type: cell-free
# Procedure, shortened: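 Activated rhCatC was diluted to 4.4 nM in 25 mM MES, 50 mM NaCl, 5 mM DTT, 0.01% Triton X-100, pH 6.0. It was preincubated with compound (added in 10% DMSO) for 3 h at RT. Gly-Phe-AFC was then added to 100 μM final and read as fluorescence after 60 min. IC50 came from a sigmoidal nonlinear fit; values are means of at least two experiments.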
# [2] = biological target: T1, Dipeptidyl peptidase 1; test: Inhibition of cathepsin C (unknown origin)
# Procedure, shortened: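 Enzyme preincubated with compound 3 h at RT. Gly-Phe-AFC added (100 μM final) and product fluorescence read after 60 min. IC50 from sigmoidal nonlinear regression, mean of at least two experiments.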
# [3] = biological target: Cathepsin S (Homo sapiens, UniProt P25774); test: Inhibition of recombinant human C-terminal polyhistidine-tagged cathepsin S (Met1 to Ile331 residues) expressed in HEK293 cells using MCA-Arg-Pro-Lys-Pro-Val-Glu-NVAL-Trp-Arg-Lys(DNP)-NH2 as substrate preincubated for 30 mins followed by substrate addition and measured after 30 mins
# Procedure, shortened: (§1)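 Recombinant human cathepsin was preincubated with compound for 30 min at RT, then reacted with substrate for 30 min. CatB and CatL were read with Z-Leu-Arg-AMC (Ex 380/Em 460 nm). CatS was read with MCA-Arg-Pro-Lys-Pro-Val-Glu-Nva-Trp-Arg-Lys(DNP)-NH2 (Ex 320/Em 405 nm). E-64 served as inhibitor control.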
# [4] = biological target: Cytochrome P450 2C19 (Homo sapiens, UniProt P33261); test: Inhibition of CYP2C19 (unknown origin); assay type: ADME
# Procedure, shortened: (§2)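 Tested against recombinant human cytochrome P450 isoforms 1A2, 2D6, 3A4, 2C9 and 2C19.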
# [5] = biological target: Cytochrome P450 2D6 (Homo sapiens, UniProt P10635); test: Inhibition of CYP2D6 (unknown origin); assay type: ADME; procedure, shortened: as §2
# [6] = biological target: Cytochrome P450 2C9 (Homo sapiens, UniProt P11712); test: Inhibition of CYP2C9 (unknown origin); assay type: ADME; procedure, shortened: as §2
# [7] = biological target: Cathepsin B (Homo sapiens, UniProt P07858); test: Inhibition of recombinant human C-terminal polyhistidine-tagged cathepsin B (Arg18 to Ile339 residues) expressed in HEK293 cells using Z-Leu-Arg-AMC as substrate preincubated for 30 mins followed by substrate addition and measured after 30 mins; procedure, shortened: as §1
# [8] = Intrinsic clearance in human liver microsomes assessed per mg protein measured after 60 mins in presence of NADPH by LC-MS/MS analysis; assay type: ADME, Microsome; conditions: read-out: CLH
# [9] = biological target: Cytochrome P450 3A4 (Homo sapiens, UniProt P08684); test: Inhibition of CYP3A4 (unknown origin); assay type: ADME; procedure, shortened: as §2
# [10] = biological target: Epidermal growth factor receptor (Homo sapiens, UniProt P00533); test: Inhibition of EGFR (unknown origin) up to 10 uM using biotin-labelled peptide as substrate preincubated for 2 hrs followed by substrate addition and measured after 30 mins by HTRF FRET assay
# Procedure, shortened: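 EGFR WT was used at 0.1 nM final in 50 mM HEPES pH 7.0, 0.02% NaN3, 0.01% BSA, 0.1 mM orthovanadate, 10 mM MgCl2, 2.5 mM DTT, 6.25 nM SEB. It was preincubated with compound for 2 h. Biotin-peptide (1.4 μM) and ATP (20 μM) were then added for 30 min at RT. Read-out was HTRF/TR-FRET (Ex 320, Em 615/665 nm) with a sigmoidal curve fit.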
# [11] = biological target: T2, Cytochrome P450 1A2 (Homo sapiens, UniProt P05177); test: Inhibition of CYP1A2 (unknown origin); assay type: ADME; procedure, shortened: as §2
# T2 sequence (P05177 whole entry): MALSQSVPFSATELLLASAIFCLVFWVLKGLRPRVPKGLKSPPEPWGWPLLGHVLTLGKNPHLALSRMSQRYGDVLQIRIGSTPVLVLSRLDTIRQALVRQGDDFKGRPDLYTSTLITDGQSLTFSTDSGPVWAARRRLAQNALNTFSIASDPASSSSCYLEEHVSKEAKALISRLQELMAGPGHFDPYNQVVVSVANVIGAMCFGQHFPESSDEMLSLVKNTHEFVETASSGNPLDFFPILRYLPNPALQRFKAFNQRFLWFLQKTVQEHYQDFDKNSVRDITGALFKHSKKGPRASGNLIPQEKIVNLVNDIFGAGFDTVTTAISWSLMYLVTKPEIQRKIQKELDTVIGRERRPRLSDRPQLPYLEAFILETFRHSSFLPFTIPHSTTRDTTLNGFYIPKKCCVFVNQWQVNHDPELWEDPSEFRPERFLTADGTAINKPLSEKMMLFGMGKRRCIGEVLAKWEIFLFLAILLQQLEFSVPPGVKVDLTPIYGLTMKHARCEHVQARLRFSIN
# [12] = biological target: Procathepsin L (Homo sapiens, UniProt P07711); test: Inhibition of recombinant human C-terminal His6-tagged cathepsin L (Glu113 to Val333 and Ala114 to Val333 residues) expressed in mouse myeloma cells using Z-Leu-Arg-AMC as substrate preincubated for 30 mins followed by substrate addition and measured after 30 mins; procedure, shortened: as §1
# [13] = biological target: T1, Dipeptidyl peptidase 1; test: Inhibition of cathepsin C in human U937 cells using H-Gly-Phe-AFC as substrate preincubated for 4 hrs followed by substrate addition and measured after 60 mins; assay type: cell-based
# Procedure, shortened: (§3)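 THP1 or U937 cells, grown in RPMI 1640 with 10% FBS, were seeded at 1.0 × 10^6/mL. They were preincubated with threefold serial dilutions of compound for 4 h at 37 °C. H-Gly-Phe-AFC was then added from a 100 μM solution and fluorescence was read after 60 min at 37 °C. Values are means of at least two experiments.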
# [14] = Intrinsic clearance in mouse liver microsomes assessed per mg protein measured after 60 mins in presence of NADPH by LC-MS/MS analysis; assay type: ADME, Microsome; conditions: read-out: CLH
# [15] = biological target: T1, Dipeptidyl peptidase 1; test: Inhibition of cathepsin C in human THP1 cells using H-Gly-Phe-AFC as substrate preincubated for 4 hrs followed by substrate addition and measured after 60 mins; assay type: cell-based; procedure, shortened: as §3
# [16] = Intrinsic clearance in rat liver microsomes assessed per mg protein measured after 60 mins in presence of NADPH by LC-MS/MS analysis; assay type: ADME, Microsome; conditions: read-out: CLH
smiles,measurement,setting,value
C=CC(=O)Nc1cccc(Oc2cccc(Nc3ccc(N4CCN(C)CC4)cc3OC)n2)c1,pIC50,[1],6.11
C=CC(=O)Nc1cccc(Oc2nc(Nc3ccc(N4CCN(C)CC4)cc3OC)ccc2N2CCCC2)c1,pIC50,[1],6.76
C=CC(=O)Nc1cccc(Oc2nc(Nc3ccc(N4CCNCC4)cc3)ccc2Cl)c1,pIC50,[1],6.30
C=CC(=O)Nc1cc(Oc2nc(Nc3ccc(N4CCC(N(C)C)CC4)cn3)ccc2N2CCCCC2)ccc1C,pIC50,[1],6.51
C=CC(=O)Nc1cccc(Oc2nc(Nc3ccc(N4CCN(C)CC4)cc3OC)ccc2C(F)(F)F)c1,pIC50,[1],5.79
C=CC(=O)Nc1cccc(Oc2nc(Nc3ccc(N4CCN(C)CC4)cc3OC)ccc2N2CCCC2)c1C,pIC50,[1],< 5.00
C=CC(=O)Nc1cccc(Oc2nc(Nc3ccc(N4CCN(CC5CC5)CC4)cc3)ccc2Cl)c1,pIC50,[1],6.11
C=CC(=O)Nc1cccc(Oc2nc(Nc3cccc(CN)c3)ccc2Cl)c1,pIC50,[1],5.67
C=CC(=O)Nc1cccc(Oc2nc(Nc3ccc(N4CCN(C)CC4)cc3OC)ccc2C#N)c1,pIC50,[1],6.08
C=CC(=O)Nc1cccc(Oc2nc(Nc3ccc(CCN)cc3)ccc2Cl)c1,pIC50,[1],5.69
C=CC(=O)Nc1cc2c(Nc3ccc(F)c(Cl)c3)ncnc2cc1OCCCN1CCOCC1 [CANERTINIB],pIC50,[2],5.57
C=CC(=O)Nc1cc(Oc2nc(Nc3ccc(N4CCN(C)CC4)cc3OC)ccc2N2CCOCC2)ccc1C,pIC50,[3],< 5.00
same,pIC50,[4],< 5.00
same,pIC50,[1],7.23
same,pIC50,[5],< 5.00
same,pIC50,[6],< 5.00
same,pIC50,[7],5.00 to 5.52
same,microsomal CLint,[8],1.9 µL/min/mg
same,pIC50,[9],< 5.00
same,inhibition,[10],inactive
same,pIC50,[11],< 5.00
same,pIC50,[12],< 5.00
same,pIC50,[13],8.23
same,microsomal CLint,[14],4 µL/min/mg
same,pIC50,[15],8.41
same,microsomal CLint,[16],10 µL/min/mg
C=CC(=O)Nc1cc(Oc2nc(Nc3ccc(N4CCN(C)CC4)cc3OC)ccc2N2CCCCC2)ccc1C(F)(F)F,pIC50,[1],8.64
same,microsomal CLint,[8],5.2 µL/min/mg
same,pIC50,[13],8.62
same,microsomal CLint,[14],15.4 µL/min/mg
same,pIC50,[15],8.74
same,microsomal CLint,[16],15.1 µL/min/mg
C=CC(=O)Nc1cccc(Oc2nc(Nc3ccc(N4CCN(C)CC4)cc3OC)ncc2Cl)c1,pIC50,[1],5.68
same,pIC50,[2],5.68
C=CC(=O)Nc1ccc(C)c(Oc2nc(Nc3ccc(N4CCN(C)CC4)cc3OC)ccc2N2CCCC2)c1,pIC50,[1],6.30
C#Cc1ccc(Nc2ccc(N3CCN(C)CC3)cc2OC)nc1Oc1cccc(NC(=O)C=C)c1,pIC50,[1],6.41
C=CC(=O)Nc1cc(Oc2nc(Nc3ccc(N4CCC(N(C)C)CC4)cc3OC)ccc2N2CCCCC2)ccc1C,pIC50,[1],7.81
same,microsomal CLint,[8],2.5 µL/min/mg
same,pIC50,[13],8.66
same,microsomal CLint,[14],4 µL/min/mg
same,pIC50,[15],9.00
same,microsomal CLint,[16],4.1 µL/min/mg
C=CC(=O)Nc1cccc(Oc2nc(Nc3ccc(N4CCN(C)CC4)cc3OC)ccc2N2CCCCC2)c1,pIC50,[1],6.66
